Experimental findings from ChEMBL document CHEMBL3351600, “Sulfur, selenium and tellurium pseudopeptides: synthesis and biological evaluation” (Bioorg Med Chem, 2014) are described below.

The structures appear in SMILES notation. Some results are limits rather than exact numbers.

One assay deals with SN12C. Briefly: Growth inhibition of human SN12C cells after 48 hrs. It is filed as functional. Particulars: for TGI: read-out: pTGI (converted). An outline of the steps: (§1)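 Run by the NCI 58-cell-line screen under its standard cytotoxicity protocol. Compounds were first tested at a single dose, then at five doses. Cells were exposed to compound for 48 h.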
The test system of a further assay is SK-MEL-2. Nature of the assay: Growth inhibition of human SK-MEL-2 cells after 48 hrs. The format is functional. Particulars: SK-MEL-2, 48 h; for CC50: read-out: pLC50 (the source's name) (converted); for TGI: read-out: pTGI (converted). The gist of the method: (§2)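 NCI-60 human tumour cell line panel screen run at the US National Cancer Institute under its standard cytotoxicity protocol. It covers leukaemia, NSCLC, colon, CNS, melanoma, ovarian, renal, prostate and breast lines. An initial single-dose test was followed by five-dose testing with 48 h compound exposure.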

The test system of another assay is Aspergillus niger. Briefly: Antimicrobial activity against Aspergillus niger assessed as inhibition at 20 ug/6 mm disk after 1 to 2 days by agar diffusion assay. The format is functional. The gist of the method:
(§3)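 Standard agar diffusion: 6-mm paper disks loaded with 20 µg of compound were placed on inoculated plates. Inhibition-zone diameter (mm) was read after 1 and 2 days of growth.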

The next assay concerns Mycolicibacterium phlei. Briefly: Antimicrobial activity against Mycobacterium phlei assessed as inhibition at 20 ug/6 mm disk after 1 to 2 days by agar diffusion assay. The format is functional. An outline of the steps: as §3
On the technique in general: A growth-free zone around the sample is the usual read-out of agar diffusion tests.

The next assay relates to SR. Briefly: Growth inhibition of human SR cells after 48 hrs. The format is functional. Particulars: for TGI: read-out: pTGI (converted). An outline of the steps:
as §1

The next assay deals with A-431. Briefly: Reduction in ROS in human A431 cells assessed as decrease in hydrogen peroxide level at 0.1 to 10 ng/ml after 1 hr by DCHFA assay. The format is functional, cell-based. The gist of the method: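 A-431 cells were seeded at 10^5 per well and exposed to a range of compound concentrations for 1 h. They were then loaded with DCHFA probe for 30 min in the dark. Fluorescence was read immediately at ex/em 485/528 nm and expressed as arbitrary units per 10^5 cells.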

Another assay has as its system IGROV-1. Briefly: Growth inhibition of human IGROV1 cells after 48 hrs. The format is functional. Particulars: IGROV-1, 48 h; for CC50: read-out: pLC50 (the source's name) (converted); for TGI: read-out: pTGI (converted). The gist of the method: as §2
Assay [1] relates to MCF7. Briefly: Cell cycle arrest in human MCF7 cells assessed as accumulation at G0/G1 phase after 30 mins by propidium iodide staining-based flow cytometric analysis. The format is functional. The gist of the method: (§4)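 MCF-7 cells (10^6) were treated with compounds for 24 h alongside a methanol vehicle control. They were fixed in cold 70% methanol at 4 °C for one day, washed in PBS and permeabilised with 0.1% saponin in PBS. They were then stained with propidium iodide plus RNase (1 mg/ml) for 30 min, and DNA-content distribution was read by FACScan flow cytometry.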
(A flow cytometer gives signals particle by particle.)

The test system of assay [2] is MCF7. Nature of the assay: Cell cycle arrest in human MCF7 cells assessed as accumulation at G2/M phase after 30 mins by propidium iodide staining-based flow cytometric analysis. It is filed as functional. An outline of the steps: as §4
In a further assay the test system is CCRF-CEM. Briefly: Growth inhibition of human CCRF-CEM cells after 48 hrs. The format is functional. The note with it: for CC50: read-out: pLC50 (the source's name) (converted); for TGI: read-out: pTGI (converted). The gist of the method:
as §2

Assay [3] has as its system MCF7. Briefly: Cell cycle arrest in human MCF7 cells assessed as accumulation at S phase […] by propidium iodide staining-based flow cytometric analysis. The format is functional.

For `COc1ccc(N(CC(=O)NCCC[Te]c2ccccc2)C(=O)CNC(=O)OC(C)(C)C)cc1`, the GI50 with SN12C is 2.04 µM; with SK-MEL-2, 3.02 µM; with SR, 1.66 µM; with IGROV-1, 2.24 µM. Also, the LC50 with SN12C and with SR was more than 100 µM in each case. Also, the TGI in the assay on SN12C is 5.01 µM; in the assay on SK-MEL-2, 6.76 µM; with SR, 7.76 µM; in the assay with IGROV-1 it was 5.37 µM. In addition, the results for the CC50 in the assay with SK-MEL-2 and in the assay with IGROV-1 were more than 100 µM and 25.7 µM, respectively. Further, the results for the “diameter of the inhibition zone (DIZ)” value in the assay on Aspergillus niger and in the assay on Mycolicibacterium phlei were 0 mm and 12 mm, respectively. The Activity result with A-431 was “Dose-dependent effect”.
In the assay with SN12C, `COc1ccc(N(CC(=O)NCCC[Te]c2ccccc2)C(=O)CCSC2=C(C)C(=O)c3ccccc3C2=O)cc1` had an LC50 of 23.4 µM. The Activity in the assay with MCF7 [1] turned out to be 88.62%; in the assay with MCF7 [2], 5.84%; in the assay with MCF7 [3], 5.55%. Also, the results for the GI50 in the assay on SK-MEL-2, with CCRF-CEM and in the assay with IGROV-1 were 2.29 µM, 0.417 µM and 0.776 µM, respectively. In addition, the results for the CC50 with SK-MEL-2, with CCRF-CEM and in the assay with IGROV-1 were 14.8 µM, more than 100 µM and 5.37 µM, respectively. The TGI in the assay with SK-MEL-2 is 5.01 µM; with CCRF-CEM, 2.51 µM; in the assay with IGROV-1, 2.19 µM. The “diameter of the inhibition zone (DIZ)” value was 0 mm in the assay on Aspergillus niger and 15 mm in the assay with Mycolicibacterium phlei.
`CC1=C(SCCC(=O)OCC(=O)NCCC[Te]c2ccccc2)C(=O)c2ccccc2C1=O`: the GI50 in the assay with SN12C is 1.86 µM; in the assay with SK-MEL-2, 2.09 µM; in the assay on CCRF-CEM it was 2.4 µM; in the assay on IGROV-1 it was 2.14 µM. This molecule also showed an LC50 with SN12C of 31.6 µM. Further, the TGI in the assay with SN12C is 6.17 µM; in the assay with SK-MEL-2, 4.79 µM; in the assay with CCRF-CEM, 18.6 µM; with IGROV-1, 6.46 µM. Moreover, the CC50 in the assay on SK-MEL-2 is 12.9 µM; in the assay with CCRF-CEM it was more than 100 µM; with IGROV-1, 35.5 µM. Also, the “diameter of the inhibition zone (DIZ)” value came out at 19 mm in the assay on Aspergillus niger and 16 mm in the assay on Mycolicibacterium phlei.
Take `COc1ccc(N(CC(=O)NCCC[Te]c2ccccc2)C(=O)c2ccccc2)cc1`: the GI50 was 2.69 µM in the assay with SN12C, 4.17 µM in the assay with SK-MEL-2, 2.82 µM in the assay with SR and 2.88 µM with IGROV-1. Moreover, the LC50 in the assay on SN12C and with SR was more than 100 µM each time. Further, the TGI is 8.51 µM in the assay on SN12C, 15.1 µM in the assay on SK-MEL-2, 10 µM in the assay with SR and 8.32 µM with IGROV-1. Besides, the Activity with MCF7 [1] was 85.01%; with MCF7 [2], 8.8%; in the assay on A-431, “Dose-dependent effect”; with MCF7 [3], 6.19%. The figures for the CC50 in the assay with SK-MEL-2 and with IGROV-1 were more than 100 µM and 55 µM, respectively. Besides, the “diameter of the inhibition zone (DIZ)” value is reported as 10 mm with Aspergillus niger and 17 mm in the assay with Mycolicibacterium phlei.

The GI50 is the concentration that inhibits growth by half. A higher GI50 goes with lower sensitivity of the cells. What is called LC50 is the concentration that kills 50% of the test population. High values mean lower toxicity, low ones greater toxicity.
